Compound activity: PubChem, several laboratories
Lipid droplet = modulators of hepatic lipid droplet formation; AML12 mouse hepatocytes, oleate lipid droplets, BODIPY imaging; inhibition, % at 6.5 µM; 240,000 compounds, 0.4% hits; AID 1656;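 active means lipid droplet intensity inhibited by at least 50%, with more than 500 cells counted; inconclusive means wells with under 300 cells, treated as cytotoxic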
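Assay system: AML12 mouse liver cells | Compound dosing: One dose, 6.5 µM compound | Read-out basis: Droplet intensity reduction, % inhibition | Measured by: Fluorescence imaging, 20x objective, two fields per well | Schedule: Overnight treatment with compound plus oleate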
H9c2 TAG inh = triacylglycerol accumulation inhibition; H9c2 cells, Nile Red lipid (TAG) fluorescence; cells loaded with 200 µM oleic acid; 230,000 compounds, 0.66% hits; inhibition, % at 12.5 µM;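 active means pattern-corrected inhibition of lipid staining of at least 50% with the nuclear-stain viability signal not falling by more than 50%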;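 further: 0% = DMSO wells and 100% = triacsin C control wells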
STAT3 blocker = reduces IL-6 driven STAT3 reporter signal | U3A cells, IL-6 STAT3-luciferase reporter, luminescence; host cell line lacks STAT1 | inhibition, % at 5.5 µM | 190,000 compounds, 0.89% hits | AID 862;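 active means inhibition above the mean inhibition across all screened compounds plus 3 SD, cut at about 44% in these data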;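 further: 0% = DMSO only wells and 100% = 100 µM nifuroxazide control wells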
Platelet DG rel = modulates dense granule release in human platelets; human platelet-rich plasma, SFLLRN dense granule ATP release, luminescence; inhibition, %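 (compounds screened at 7.5 µM in platelet-rich plasma)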; 300,000 compounds, 0.22% hits; AID 1663;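 active means mean replicate score, as percent of positive control, at or above 50; inconclusive means mean below 50 but at least one replicate at or above 50; inactive means mean and every replicate below 50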
PPC-1+TRAIL kill = compounds killing PPC-1 cancer cells with TRAIL present (potentiator screen, no TRAIL-free arm); 220,000 compounds, 0.41% hits; cell killing (% activity), % at 4 µM or 5 µM; AID 1443; PPC-1 cells + TRAIL, ATPLite viability luminescence;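 active means cell killing above 50% in the first pass at 4 µM, then a duplicate retest at 5 µM averaging 50% or more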;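 further: plate controls were cells with TRAIL plus DMSO for no effect and medium-only wells lacking cells for full effect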
STAT1 inh-1 = inhibitors of IFN-gamma induced STAT1 signaling. NIH 3T3 STAT1-luciferase reporter, luminescence. inhibition, % at 5.5 µM. 200,000 compounds, 0.35% hits;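 active means inhibition above a set limit, the mean inhibition across all tested compounds plus 3 SD, cut at about 34% in these data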;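 further: 0% = IFN-gamma with DMSO and 100% = IFN-gamma with 300 µM nifuroxazide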
STAT1 inh-2 = confirmation of STAT1 signaling inhibitors; shares compounds with STAT1 inh-1; NIH 3T3 STAT1-luciferase reporter, IFN-gamma, luminescence; inhibition, % at 5.5 µM; 200 compounds, 55% hits;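 active means triplicate mean inhibition exceeding the hit cutoff computed for the primary STAT1 screen, cut at about 35% in these data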;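 further: 0% = DMSO with IFN-gamma and 100% = 300 µM nifuroxazide with IFN-gamma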
NFkB inh = inhibits NF-kappaB, counter-screen to STAT1 inhibitors; 200 compounds, 30% hits; inhibition, % at 5.7 µM; AID 1303; HEK293T NF-kB luciferase reporter, TNF-alpha induced, luminescence; shares compounds with STAT1 inh-1;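 active means inhibition above the mean of solvent-only control wells plus 3 SD of those wells, cut at about 15% in these data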;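 further: 0% = DMSO with TNF-alpha and 100% = MG-132 control with TNF-alpha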
STAT3 inh 2 = inhibits STAT3, counter-screen to STAT1 inhibitors; shares compounds with STAT1 inh-1; U3A cells, IL-6 STAT3 luciferase reporter, luminescence; cells lacking STAT1; inhibition, % at 5.7 µM; 200 compounds, 20% hits; AID 1310;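 active means inhibition above the mean of solvent-only control wells plus 3 SD, set per campaign, cut at about 25% in these data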;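 further: 0% = IL-6 plus DMSO and 100% = IL-6 plus nifuroxazide control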
The depositor's hits bear a star; u = inconclusive; x = no result given. In the library only some 1.5% were active in any assay of this set; here they are far more common.

SMILES	Lipid droplet	H9c2 TAG inh	STAT3 blocker	Platelet DG rel	PPC-1+TRAIL kill	STAT1 inh-1	STAT1 inh-2	NFkB inh	STAT3 inh 2
Cc1ccc(NC(=O)c2cc(C)n(-c3cccc(C)c3)c2C)cc1	45	x	16	15	20	65*	5	0	-14
Cc1cc(O)ccc1N1C(=O)c2cccc3cc([N+](=O)[O-])cc(c23)C1=O	3	-5	17	-10	9	46*	30	0	9
NS(=O)(=O)c1ccc(CCNC(=O)c2ccc(C#CC3(O)CCCCC3)cc2)cc1	9	x	17	2	22	52*	-16	8	-30
CC(C)COc1ccc(C/C(N)=N/n2cnnc2)cc1	8	x	25	3	23	35*	32	11	39*
Cn1cc([N+](=O)[O-])c(C(=O)Nc2cc(Oc3ccccc3)cc([N+](=O)[O-])c2)n1	-4	x	18	16	26	35*	40*	24*	-1
CCc1nc2ccc(C(=O)N3CCN(C(=O)c4ccco4)CC3)cn2c1N(C)C(=O)c1cccc(OC)c1	x	25	x	x	x	x	x	x	x
Cc1cc(C)n(S(=O)(=O)/C=C/c2ccccc2)n1	0	-3	29	1	27	38*	42*	-3	4
O=c1[nH]cc(S(=O)(=O)N2CCN(c3ccc(F)cc3)CC2)c(=O)[nH]1	x	-8	x	x	x	x	x	x	x
CCOC(=O)C(=CNc1cc(C)nn1-c1ccc(C)cc1)C(=O)OCC	-8	-2	16	1	38	69*	60*	40*	15
Cc1csc(NC(=O)c2ccc(C)o2)n1	26	x	-4	-1	15	-17	x	x	x
c1ccc(-c2ncc(CSc3nncn3-c3ccccc3)s2)cc1	-6	-7	12	-4	-12	2	x	x	x
O=C(/C=C/Nc1ccc(F)c(Cl)c1)c1ccccc1	12	x	x	2	x	x	x	x	x
CS(=O)(=O)c1nc(-c2ccccc2)cc(C(F)(F)F)n1	4	13	6	17	-2	36*	47*	-3	2
CCN(CC(=O)NCc1ccc(Cl)cc1)C(=O)/C=C/c1cccs1	-6	-11	-10	-2	-17	68*	8	2	3
C[C@H](NC(=O)c1ccc(C(C)(C)C)cc1)C(=O)N1CCOCC1	x	14	x	x	x	x	x	x	x
COc1ccc(N2CCN(C(=O)Cn3ncc4c([nH]c5ccccc54)c3=O)CC2)cc1	-9	x	x	-1	x	x	x	x	x
O=C(C1CCC(CNc2nc(=S)[nH]c3ccccc23)CC1)N1CCN(c2ccc(F)cc2)CC1 (stereo unspecified)	-12	-53	6	12	1	48*	33	6	19
CCC1=C/C(=C/c2sc3ccccc3[n+]2CC)CC(C)(C)C1	-84	x	6	0	x	29	x	x	x
CN(Cc1ccccc1)C(CNS(=O)(=O)c1ccccc1)c1ccccc1 (stereo unspecified)	x	16	x	x	x	x	x	x	x
O=C(NCc1ccncc1)c1ccc(Oc2ccccc2)cc1	10	-10	31	-2	21	11	x	x	x
COC(=O)Cn1ccnc1[N+](=O)[O-]	x	4	x	x	x	x	x	x	x
CCCCCCC(=O)N(O)C1CC(=O)N(Cc2ccccc2)C1=O (stereo unspecified)	-6	0	22	x	28	35*	30	11	22
O=C(O)c1cccc(N/N=C/c2cccnc2)c1	-7	4	38	5	5	40*	6	31*	-9
Cc1cccc(CN2C(=O)N/C(=C/c3ccc(C)s3)C2=O)c1	-14	-10	8	-12	9	-9	x	x	x
Cc1sc(-c2ccccn2)nc1OC(=O)c1ccc(F)cc1F	-11	x	14	10	14	74*	50*	24*	-11
SMILES	Lipid droplet	H9c2 TAG inh	STAT3 blocker	Platelet DG rel	PPC-1+TRAIL kill	STAT1 inh-1	STAT1 inh-2	NFkB inh	STAT3 inh 2
CC(NC(=O)C1CCN(CCOc2ccc(Cl)cc2)CC1)c1cccc2ccccc12 (stereo unspecified)	x	1	x	x	x	x	x	x	x
COc1cccc(C2c3[nH]c4ccccc4c3CCN2Cc2cnc(C)s2)c1OC (stereo unspecified)	-10	10	-27	-1	6	60*	15	12	-27
COc1cccc(-c2cnc(C(O)c3ccc(Cl)cc3)[nH]2)c1 (stereo unspecified)	x	-7	x	x	x	x	x	x	x
CCOC(=O)C(=CNc1cc(C)ccc1C)C(=O)OCC	x	x	28	2	15	37*	33	-1	-18
COc1ccc(CC2=C(O)c3ccccc3C(=O)C2=O)cc1	-4	x	x	0	x	x	x	x	x
COc1ccccc1C1c2[nH]c3ccccc3c2CCN1Cc1cnc(C)s1 (stereo unspecified)	-8	6	-46	13	18	54*	32	6	-53
Cc1ccc(C(=O)Nc2nccc(-c3cccs3)n2)cc1	x	-12	24	2	13	-5	x	x	x
COc1ccc(/C=C/C(=O)NCC(=O)N/N=C/c2cc(Br)ccc2OC)cc1	x	x	4	-9	3	-3	x	x	x
COc1ccc(-c2ccc3c(c2)C2CC3CCN2)cc1 (stereo unspecified)	x	27	x	x	x	x	x	x	x
Cc1ccc(-n2nc(C(=O)O)c3ccccc3c2=O)cc1C	9	-12	15	x	10	54*	49*	2	8
CC(C)Cc1ccc(C(C)CC2=CCC(CN(C)C)C2=O)cc1 (stereo unspecified)	x	14	x	x	x	x	x	x	x
CCOC(=O)N1CCN(C(=O)CCn2c(=S)[nH]c3ccsc3c2=O)CC1	9	-2	13	-11	8	48*	19	-4	-1
CCOC(=O)N1CCN(C(=S)NC(=O)c2cc(Br)ccc2Cl)CC1	36	-10	7	4	18	44*	20	-8	0
COCCn1c(C)cc(C(=O)COc2ccc(C)nc2[N+](=O)[O-])c1C	-1	x	32	-5	10	36*	-15	11	2
CCOCCCNc1nc2c(C)cccn2c(=O)c1/C=C1\SC(=S)N(CC(C)C)C1=O	x	-97	20	-3	13	-2	x	x	x
